Experimental data published in ChEMBL document CHEMBL3576859, “Novel benzamide-based histamine h3 receptor antagonists: the identification of two candidates for clinical development” (ACS Med Chem Lett, 2015).
Active and inactive are the calls of the source. No cut-off for these calls is given here.

Columns and labels:
[1] = Drug uptake in Sprague-Dawley rat brain at 3 mg/kg, po measured at 1 hr; format: ADME, organism-based; details: read-out: Drug uptake
In short: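 Rats dosed orally at 3 mg/kg. Brain drug concentration (μM) measured at 1 h post-dose.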

[2] = Volume of distribution at steady state in Sprague-Dawley rat; format: ADME, organism-based; details: in vivo, read-out: Vdss
Rattus norvegicus [3] = assay: Ex vivo histamine H3 receptor occupancy in Sprague-Dawley rat striatum at 3 mg/kg, po measured at 1 hr by autoradiographic analysis; format: functional
In short: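 After a 3 mg/kg oral dose in rats, ex vivo H3 receptor occupancy was determined by autoradiography at 1 h. Values are mean ± SD.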

[4] = Half life in Sprague-Dawley rat at 1 mg/kg, iv; format: ADME, organism-based; details: in vivo
[5] = target: Voltage-gated L-type calcium channel (Rattus norvegicus, UniProt P22002+Q02485+P27732); assay: Binding affinity to rat L-type calcium channel at 1 uM
[6] = Apparent permeability across basolateral to apical side in human Caco2 cells at 10 uM […] by LC/MS/MS analysis; format: ADME, cell-based; details: Caco-2
In short: (§1)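 Caco-2 monolayer permeability measured in both directions, apical-to-basolateral and basolateral-to-apical. Reported as P_app (×10−⁶ cm/s), given as A−B/B−A pairs.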

[7] = Metabolic stability in Sprague-Dawley rat liver microsomes assessed as compound remaining at 1 uM after 15 mins; format: ADME; details: read-out: Stability
In short: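 Rat liver microsomes incubated with compound for 15 min. Stability expressed as percent of parent remaining.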

Histamine H3 receptor = Histamine H3 receptor (Homo sapiens, UniProt Q9Y5N1); assay: Displacement of N-[3H]methylhistamine from human histamine H3 receptor expressed in human SK-N-MC cells after 45 mins; format: cell-based
Chain of Histamine H3 receptor (Q9Y5N1 whole entry): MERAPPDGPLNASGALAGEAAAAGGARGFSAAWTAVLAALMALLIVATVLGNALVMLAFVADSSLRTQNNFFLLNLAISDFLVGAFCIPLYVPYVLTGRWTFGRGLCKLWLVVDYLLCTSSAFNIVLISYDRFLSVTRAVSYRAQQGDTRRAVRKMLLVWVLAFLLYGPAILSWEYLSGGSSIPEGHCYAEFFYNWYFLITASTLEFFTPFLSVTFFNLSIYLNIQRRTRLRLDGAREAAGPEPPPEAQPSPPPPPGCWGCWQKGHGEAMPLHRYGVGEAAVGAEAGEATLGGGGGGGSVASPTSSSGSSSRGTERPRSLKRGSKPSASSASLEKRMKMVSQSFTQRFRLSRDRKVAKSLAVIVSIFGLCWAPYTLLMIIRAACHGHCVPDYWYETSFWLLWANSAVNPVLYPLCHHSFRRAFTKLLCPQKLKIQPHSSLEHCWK

[8] = target: Voltage-gated inwardly rectifying potassium channel KCNH2 (Homo sapiens, UniProt Q12809); assay: Displacement of [3H]-astemizole from human ERG expressed in HEK293 cells after 60 mins by scintillation counting analysis; format: cell-based
Chain of Voltage-gated inwardly rectifying potassium channel KCNH2 (Q12809 whole entry): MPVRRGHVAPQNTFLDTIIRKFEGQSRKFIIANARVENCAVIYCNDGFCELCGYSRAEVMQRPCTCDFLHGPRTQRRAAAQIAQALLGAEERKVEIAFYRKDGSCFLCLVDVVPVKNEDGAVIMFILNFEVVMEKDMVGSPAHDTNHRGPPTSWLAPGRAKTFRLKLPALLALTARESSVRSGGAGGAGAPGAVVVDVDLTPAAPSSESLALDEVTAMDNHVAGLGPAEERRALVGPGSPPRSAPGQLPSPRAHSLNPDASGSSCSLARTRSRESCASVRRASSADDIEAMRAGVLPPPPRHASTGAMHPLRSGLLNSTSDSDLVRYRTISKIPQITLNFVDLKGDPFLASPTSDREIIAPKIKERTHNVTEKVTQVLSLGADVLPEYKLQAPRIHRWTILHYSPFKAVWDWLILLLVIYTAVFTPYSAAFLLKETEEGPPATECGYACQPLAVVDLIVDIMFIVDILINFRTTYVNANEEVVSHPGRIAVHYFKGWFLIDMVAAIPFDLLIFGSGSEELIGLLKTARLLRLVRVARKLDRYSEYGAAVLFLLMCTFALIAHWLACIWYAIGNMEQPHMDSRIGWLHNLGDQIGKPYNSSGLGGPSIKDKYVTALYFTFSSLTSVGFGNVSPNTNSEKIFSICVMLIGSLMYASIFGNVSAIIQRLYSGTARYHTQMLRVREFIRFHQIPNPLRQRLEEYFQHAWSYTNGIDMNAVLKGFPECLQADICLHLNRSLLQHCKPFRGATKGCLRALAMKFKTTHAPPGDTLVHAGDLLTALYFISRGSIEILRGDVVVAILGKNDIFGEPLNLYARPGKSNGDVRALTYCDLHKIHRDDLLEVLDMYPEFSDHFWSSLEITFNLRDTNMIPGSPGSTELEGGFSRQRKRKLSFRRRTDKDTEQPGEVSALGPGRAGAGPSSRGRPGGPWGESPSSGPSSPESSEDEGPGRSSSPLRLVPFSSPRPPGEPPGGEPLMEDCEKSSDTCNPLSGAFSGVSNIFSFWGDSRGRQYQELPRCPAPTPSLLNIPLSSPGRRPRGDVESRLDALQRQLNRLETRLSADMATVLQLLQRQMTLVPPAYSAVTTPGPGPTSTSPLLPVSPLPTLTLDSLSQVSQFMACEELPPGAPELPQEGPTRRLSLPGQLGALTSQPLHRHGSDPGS

[9] = Metabolic stability in human liver microsomes assessed as compound remaining at 1 uM after 15 mins; format: ADME; details: read-out: Stability
In short: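 Compound incubated with human liver microsomes for 15 min. Read-out is percent parent remaining.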

[10] = Oral bioavailability in Sprague-Dawley rat at 10 mg/kg; format: ADME, organism-based; details: in vivo
[11] = Clearance in Sprague-Dawley rat; format: ADME, organism-based; details: in vivo
[12] = Apparent permeability across apical to basolateral side in human Caco2 cells at 10 uM after 60 mins by LC/MS/MS analysis; format: ADME, cell-based; details: Caco-2; in short: as §1
Rattus norvegicus [13] = assay: Toxicity in Sprague-Dawley rat assessed as increase in locomotor activity at 10 mg/kg, sc; format: organism-based; details: in vivo
Rattus norvegicus [14] = assay: Toxicity in Sprague-Dawley rat assessed as effect on rapid eye movement sleep at 10 mg/kg, sc administered during light sleep phase measured over first 6 hrs post-treatment; format: organism-based; details: in vivo
[15] = Toxicity in po dosed rat administered up to 28 days; format: organism-based; details: in vivo
In short: (§2)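 Rats dosed orally at up to 250 mg/kg daily for up to 28 days. Monitored for clinical signs (salivation, activity), body weight, food consumption and clinical pathology; NOAEL derived.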

Canis familiaris [16] = assay: Toxicity in dog at 10 to 75 mg/kg/day administered for 5 days; format: organism-based, Canis lupus familiaris; details: in vivo, 120 h
Rattus norvegicus [17] = assay: Toxicity in rat assessed as decrease in food consumption at 250 mg/kg, po administered up to 28 days; format: organism-based; details: in vivo, 672 h; in short: as §2
Homo sapiens [18] = species on record: Homo sapiens; assay: Toxicity in human assessed as insomnia; format: organism-based; details: in vivo
Cytochrome P450 2C9 = Cytochrome P450 2C9 (Homo sapiens, UniProt P11712); assay: Inhibition of CYP2C9 (unknown origin); format: ADME
Chain of Cytochrome P450 2C9 (P11712 whole entry): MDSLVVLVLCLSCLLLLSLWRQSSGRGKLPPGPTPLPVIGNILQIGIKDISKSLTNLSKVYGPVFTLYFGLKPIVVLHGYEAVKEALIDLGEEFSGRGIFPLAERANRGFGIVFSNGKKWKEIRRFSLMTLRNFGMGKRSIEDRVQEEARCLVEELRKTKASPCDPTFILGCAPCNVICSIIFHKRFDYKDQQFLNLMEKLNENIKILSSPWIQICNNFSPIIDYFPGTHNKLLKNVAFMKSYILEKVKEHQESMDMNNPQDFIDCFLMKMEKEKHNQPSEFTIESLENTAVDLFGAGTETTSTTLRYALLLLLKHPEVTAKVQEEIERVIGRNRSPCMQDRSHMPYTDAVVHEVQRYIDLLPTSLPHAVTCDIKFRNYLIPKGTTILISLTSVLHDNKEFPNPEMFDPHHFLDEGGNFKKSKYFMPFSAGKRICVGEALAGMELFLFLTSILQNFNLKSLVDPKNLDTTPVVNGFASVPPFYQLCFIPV
In short: (§3)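 CYP1A2, 2C9, 2C19, 2D6 and 3A4 inhibition measured and reported as IC₅₀ (μM).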

Rattus norvegicus [19] = assay: Wake-promoting activity in Sprague-Dawley rat assessed as decrease in non-rapid eye movement sleep duration at 10 mg/kg, sc administered during light sleep phase measured over first 6 hrs post-treatment; format: functional, organism-based
In short: (§4)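 Rats treated during the light sleep phase. Time awake, NREM and REM sleep duration scored over the first 6 h post-treatment.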

[20] = Elimination half life in human at 2 mg; format: ADME, organism-based; details: in vivo, read-out: beta t1/2 (converted)
In short: (§5)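 Mean elimination half-life determined in human dose groups receiving 2 mg and 5 mg.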

Cytochrome P450 2D6 = Cytochrome P450 2D6 (Homo sapiens, UniProt P10635); assay: Inhibition of CYP2D6 (unknown origin); format: ADME; in short: as §3
Chain of Cytochrome P450 2D6 (P10635 whole entry): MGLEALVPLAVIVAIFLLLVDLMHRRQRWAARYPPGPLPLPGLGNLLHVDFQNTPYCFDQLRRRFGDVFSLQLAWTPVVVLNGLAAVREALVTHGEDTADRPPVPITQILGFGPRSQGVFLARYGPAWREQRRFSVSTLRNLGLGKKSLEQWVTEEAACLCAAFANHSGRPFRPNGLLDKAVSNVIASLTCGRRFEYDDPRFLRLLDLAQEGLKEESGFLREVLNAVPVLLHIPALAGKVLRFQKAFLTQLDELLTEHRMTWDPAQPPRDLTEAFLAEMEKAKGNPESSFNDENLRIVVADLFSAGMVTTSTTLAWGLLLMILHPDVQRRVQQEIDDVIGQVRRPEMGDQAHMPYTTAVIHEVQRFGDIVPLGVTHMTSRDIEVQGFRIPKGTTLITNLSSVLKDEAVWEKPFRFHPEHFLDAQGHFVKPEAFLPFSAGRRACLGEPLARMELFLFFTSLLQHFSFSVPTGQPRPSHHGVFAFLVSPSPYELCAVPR

[21] = Plasma protein binding in human; format: ADME, cell-free; details: read-out: PPB (converted)
[22] = Elimination half life in human at 5 mg; format: ADME, organism-based; details: in vivo, read-out: beta t1/2 (converted); in short: as §5
Cytochrome P450 2C19 = Cytochrome P450 2C19 (Homo sapiens, UniProt P33261); assay: Inhibition of CYP2C19 (unknown origin); format: ADME; in short: as §3
Chain of Cytochrome P450 2C19 (P33261 whole entry): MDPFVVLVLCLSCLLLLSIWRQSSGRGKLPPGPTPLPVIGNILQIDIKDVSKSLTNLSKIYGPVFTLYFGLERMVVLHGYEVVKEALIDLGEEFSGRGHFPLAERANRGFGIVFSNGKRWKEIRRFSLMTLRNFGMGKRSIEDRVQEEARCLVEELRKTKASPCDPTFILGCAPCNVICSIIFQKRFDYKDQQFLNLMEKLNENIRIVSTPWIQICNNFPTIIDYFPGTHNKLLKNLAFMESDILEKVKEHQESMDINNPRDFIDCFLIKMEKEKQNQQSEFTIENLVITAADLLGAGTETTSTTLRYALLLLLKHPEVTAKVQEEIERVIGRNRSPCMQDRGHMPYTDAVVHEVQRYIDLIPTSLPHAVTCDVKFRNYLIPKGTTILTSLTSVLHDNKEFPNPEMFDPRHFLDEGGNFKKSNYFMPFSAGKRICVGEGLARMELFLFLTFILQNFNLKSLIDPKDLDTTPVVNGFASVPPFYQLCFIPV

Rattus norvegicus [23] = assay: Toxicity in rat assessed as decrease in body weight at 250 mg/kg, po administered up to 28 days; format: organism-based; details: in vivo, 672 h; in short: as §2
Cytochrome P450 3A4 = Cytochrome P450 3A4 (Homo sapiens, UniProt P08684); assay: Inhibition of CYP3A4 (unknown origin); format: ADME; in short: as §3
Chain of Cytochrome P450 3A4 (P08684 whole entry): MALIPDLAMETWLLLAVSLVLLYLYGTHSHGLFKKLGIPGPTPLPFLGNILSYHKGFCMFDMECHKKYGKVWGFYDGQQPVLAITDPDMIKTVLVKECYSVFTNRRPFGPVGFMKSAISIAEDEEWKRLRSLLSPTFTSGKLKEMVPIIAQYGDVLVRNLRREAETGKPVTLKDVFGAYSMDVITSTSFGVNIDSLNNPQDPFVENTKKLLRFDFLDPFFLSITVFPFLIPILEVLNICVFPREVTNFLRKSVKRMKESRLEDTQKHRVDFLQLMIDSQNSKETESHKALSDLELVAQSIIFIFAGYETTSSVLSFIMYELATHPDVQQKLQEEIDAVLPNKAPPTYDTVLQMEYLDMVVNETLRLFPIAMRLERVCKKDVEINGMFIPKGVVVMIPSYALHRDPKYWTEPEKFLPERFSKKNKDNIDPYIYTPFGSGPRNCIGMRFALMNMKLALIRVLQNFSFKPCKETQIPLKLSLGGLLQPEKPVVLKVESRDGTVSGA

Rattus norvegicus [24] = assay: Toxicity in rat assessed as induction of mild and sporadic salivation at 250 mg/kg, po administered up to 28 days; format: organism-based; details: in vivo, 672 h; in short: as §2
Rattus norvegicus [25] = assay: Toxicity in rat assessed as clinical pathology alteration at 250 mg/kg, po administered up to 28 days; format: organism-based; details: in vivo, 672 h; in short: as §2
Rattus norvegicus [26] = assay: Wake-promoting activity in Sprague-Dawley rat assessed as increase in time spent awake at 10 mg/kg, sc administered during light sleep phase measured over first 6 hrs post-treatment; format: functional; in short: as §4
Cytochrome P450 1A2 = target: T1, Cytochrome P450 1A2 (Homo sapiens, UniProt P05177); assay: Inhibition of CYP1A2 (unknown origin); format: ADME; in short: as §3
T1 sequence (P05177 whole entry): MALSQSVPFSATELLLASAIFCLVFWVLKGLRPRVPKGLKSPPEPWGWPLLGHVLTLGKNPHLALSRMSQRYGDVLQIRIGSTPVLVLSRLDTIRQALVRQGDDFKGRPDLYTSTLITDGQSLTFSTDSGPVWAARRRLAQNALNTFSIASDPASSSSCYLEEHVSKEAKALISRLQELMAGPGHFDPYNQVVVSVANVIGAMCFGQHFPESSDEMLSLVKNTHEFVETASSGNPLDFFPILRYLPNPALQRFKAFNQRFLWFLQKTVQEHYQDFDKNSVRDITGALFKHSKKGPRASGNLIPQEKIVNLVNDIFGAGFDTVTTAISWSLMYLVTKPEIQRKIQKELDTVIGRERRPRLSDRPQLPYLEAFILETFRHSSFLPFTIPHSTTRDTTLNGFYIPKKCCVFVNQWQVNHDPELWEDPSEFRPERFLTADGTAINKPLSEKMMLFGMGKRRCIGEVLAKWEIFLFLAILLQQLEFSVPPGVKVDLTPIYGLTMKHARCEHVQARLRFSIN

Mus musculus = species on record: Mus musculus; assay: Toxicity in mouse; format: organism-based; details: in vivo
Rattus norvegicus [27] = assay: Toxicity in rat assessed as decrease in locomotor activity at 250 mg/kg, po administered up to 28 days; format: organism-based; details: in vivo, 672 h; in short: as §2
Rattus norvegicus [28] = assay: Ex vivo histamine H3 receptor occupancy in Sprague-Dawley rat striatum at 10 mg/kg, sc by autoradiographic analysis; format: functional
In short: (§6)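 Ex vivo H3 receptor occupancy measured after 10 mg/kg subcutaneous dosing in rats. Plasma Cmax was determined in parallel.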

Rattus norvegicus [29] = species on record: Rattus norvegicus; assay: Toxicity in rat assessed as phospholipidosis; details: in vivo
[30] = Half life in human; format: ADME, organism-based; details: in vivo
In short: (§7)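 Humans given single oral doses. Time to peak plasma concentration and mean t1/2 were determined across the dose range (10–400 mg).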

Canis familiaris [31] = species on record: Canis familiaris; assay: Toxicity in dog assessed as phospholipidosis; format: organism-based, Canis lupus familiaris; details: in vivo
Homo sapiens [32] = species on record: Homo sapiens; assay: Ex vivo histamine H3 receptor occupancy in human assessed as plasma concentration required to cause maximal receptor occupancy; format: functional
[33] = Tmax in po dosed human; format: ADME, organism-based; details: in vivo; in short: as §7
[34] = Inhibition of CYP450 in human liver microsomes; format: ADME
Rattus norvegicus [35] = assay: Ex vivo histamine H3 receptor occupancy in Sprague-Dawley rat striatum assessed as maximum plasma concentration required to cause >80% receptor occupancy at 10 mg/kg, sc; format: functional; in short: as §6
Rattus norvegicus [36] = species on record: Rattus norvegicus; assay: Toxicity in rat assessed as phospholipidosis; format: organism-based; details: in vivo

O=C(c1ccc(CN2CCOCC2)cc1)N1CCN(C2CCC2)CC1
concentration at 1 h [1]: 8.1 µM
Vd [2]: 6.4 L/kg
Occ (Rattus norvegicus [3]): 96%
half-life [4]: 2.1 h
Activity [5]: Not Active
Papp B→A at 10 µM [6]: 22.4 ×10⁻⁶ cm/s
remaining at 0.25 h, 1 µM [7]: 49.6%
Ki (Histamine H3 receptor): 0.0013 µM
IC50 [8]: > 10 µM
remaining at 0.25 h, 1 µM [9]: 85.4%
bioavailability [10]: 85%
clearance [11]: 34.9 mL/min/kg
Papp A→B at 1 h, 10 µM [12]: 71.2 ×10⁻⁶ cm/s

CC(C)N1CCN(C(=O)c2ccc(CN3CCOCC3)cc2)CC1.O=C(O)/C=C\C(=O)O
concentration at 1 h [1]: 5.37 µM
Activity (Rattus norvegicus [13]): Non-toxic
Vd [2]: 3.6 L/kg
Activity (Rattus norvegicus [14]): Non-toxic
NOAEL at 672 h [15]: 25 mg/kg/day
Activity (Canis familiaris [16]): Non-toxic
Activity (Rattus norvegicus [17]): Toxic
Activity (Homo sapiens [18]): Toxic
IC50 (Cytochrome P450 2C9): > 40 µM
Activity (Rattus norvegicus [19]): Active
Occ (Rattus norvegicus [3]): 86%
half-life [20]: 49.1 h
half-life [4]: 3.2 h
Activity [5]: Not Active
IC50 (Cytochrome P450 2D6): > 40 µM
Papp B→A at 10 µM [6]: 20.9 ×10⁻⁶ cm/s
fraction unbound [21]: 0.876
Ki (Histamine H3 receptor): 0.0025 µM
half-life [22]: 56.1 h
IC50 [8]: > 10 µM
IC50 (Cytochrome P450 2C19): > 40 µM
remaining at 0.25 h, 1 µM [9]: 65%
Activity (Rattus norvegicus [23]): Toxic
bioavailability [10]: 62%
IC50 (Cytochrome P450 3A4): > 40 µM
Activity (Rattus norvegicus [24]): Toxic
clearance [11]: 12.8 mL/min/kg
Activity (Rattus norvegicus [25]): Toxic
Time (Rattus norvegicus [26]): 1 h
IC50 (Cytochrome P450 1A2): > 40 µM
Papp A→B at 1 h, 10 µM [12]: 22.4 ×10⁻⁶ cm/s
Activity (Mus musculus): Non-toxic
Activity (Rattus norvegicus [27]): Toxic

Cl.O=C(c1ccc(CN2CCOCC2)cc1)N1CCN(C2CC2)CC1
concentration at 1 h [1]: 2.54 µM
Vd [2]: 1.7 L/kg
Occ (Rattus norvegicus [28]): >80%
Occ (Rattus norvegicus [3]): 58%
Activity (Rattus norvegicus [29]): Non-toxic
half-life [4]: 0.9 h
Activity [5]: Not Active
half-life [30]: 13.9 h
Papp B→A at 10 µM [6]: 37.8 ×10⁻⁶ cm/s
remaining at 0.25 h, 1 µM [7]: 44.1%
IC50 [8]: > 10 µM
Activity (Canis familiaris [31]): Non-toxic
remaining at 0.25 h, 1 µM [9]: 96.1%
bioavailability [10]: 112%
Activity (Homo sapiens [32]): 200 ng/mL
clearance [11]: 21.6 mL/min/kg
Tmax [33]: 0.5 h
inhibition (INH) [34]: Not Active
Activity (Rattus norvegicus [35]): 1933 ng/mL
Activity (Rattus norvegicus [36]): Non-toxic
Papp A→B at 1 h, 10 µM [12]: 108 ×10⁻⁶ cm/s

O=C(c1ccc(CN2CCC(F)CC2)cc1)N1CCN(C2CCC2)CC1
Vd [2]: 20.3 L/kg
half-life [4]: 2.1 h
IC50 [8]: > 10 µM
bioavailability [10]: 31%
clearance [11]: 113 mL/min/kg
